Source: ChEMBL document CHEMBL4261522, “Discovery of potential antifungal triazoles: design, synthesis, biological evaluation, and preliminary antifungal mechanism exploration” (Medchemcomm, 2017)
Converted amounts (≈) assume the structure as drawn. The source made the active and inactive calls. No cut-off for these calls is given here.

Assays:
Saccharomyces cerevisiae [1] = test: Potency index, ratio of miconazole MIC to compound MIC for Saccharomyces cerevisiae; type: functional
Kregervanrija fluxuum [2] = test: Antifungal activity against Candida mycoderma by two-fold serial dilution method; type: functional
Method in brief: (§1)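 MIC by standard two-fold serial dilution in 96-well microplates following NCCLS guidelines. Strains were supplied by Southwest University School of Pharmaceutical Sciences and Third Military Medical University College of Pharmacy.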

Calf thymus DNA [3] = test: Binding affinity to calf thymus DNA assessed as iodide quenching by measuring Stern-Volmer quenching constant by fluorescence spectral analysis (reference value: 11.6 +/- 0.067 L/mol); type: nucleic-acid assay; details: Bos taurus
Method in brief: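 Fluorescence titration with KI as quencher, 0–12 × 10–3 mol L–1 in 2 × 10–3 mol L–1 steps. Compound at 1.0 × 10–5 mol L–1, alone or with DNA at 2.0 × 10–5 mol L–1. Run at 298 K with excitation at 290 nm. Quenching constant taken from a Stern–Volmer plot of F0/F against KI.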

Candida albicans = test: Antifungal activity against Candida albicans by two-fold serial dilution method; type: functional; method in brief: as §1
Saccharomyces cerevisiae [4] = test: Antifungal activity against Saccharomyces cerevisiae by two-fold serial dilution method; type: functional; method in brief: as §1
Calf thymus DNA [5] = test: Inhibition of neural red dye binding to calf thymus DNA by UV absorption spectral analysis; type: nucleic-acid assay; details: Bos taurus
Aspergillus flavus [6] = test: Antifungal activity against Aspergillus flavus by two-fold serial dilution method; type: functional; method in brief: as §1
Aspergillus flavus [7] = test: Potency index, ratio of fluconazole MIC to compound MIC for Aspergillus flavus by two-fold serial dilution method; type: functional
Calf thymus DNA [8] = test: Binding affinity to calf thymus DNA assessed as hypochromic effect between compound and DNA by UV absorption spectral analysis; type: nucleic-acid assay; details: Bos taurus
Method in brief: (§2)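 UV absorption of the compound–DNA complex compared with the summed absorbance of free DNA and free compound. A measured value below the sum was read as hypochromism and one above it as hyperchromism.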

Aspergillus flavus [9] = test: Potency index, ratio of miconazole MIC to compound MIC for Aspergillus flavus by two-fold serial dilution method; type: functional
Calf thymus DNA [10] = test: Binding affinity to calf thymus DNA by UV absorption spectral analysis; type: nucleic-acid assay; details: Bos taurus
Cyberlindnera jadinii [11] = test: Antifungal activity against Candida utilis by two-fold serial dilution method; type: functional; details: Williopsis jadinii; method in brief: as §1
Calf thymus DNA [12] = test: Binding affinity to calf thymus DNA assessed as hyperchromic effect between compound and DNA by UV absorption spectral analysis; type: nucleic-acid assay; details: Bos taurus; method in brief: as §2
Cyberlindnera jadinii [13] = test: Potency index, ratio of miconazole MIC to compound MIC for Candida utilis by two-fold serial dilution method; type: functional
Kregervanrija fluxuum [14] = test: Potency index, ratio of miconazole MIC to compound MIC for Candida mycoderma; type: functional

Compound | Ratio (Saccharomyces cerevisiae [1]) | MIC (Kregervanrija fluxuum [2]) [µg/mL] | KSV (Calf thymus DNA [3]) [L/mol] | MIC (Candida albicans) [µg/mL] | MIC (Saccharomyces cerevisiae [4]) [µg/mL] | inhibition (Calf thymus DNA [5]) | MIC (Aspergillus flavus [6]) [µg/mL] | Ratio (Aspergillus flavus [7]) | Activity (Calf thymus DNA [8]) | Ratio (Aspergillus flavus [9]) | Activity (Calf thymus DNA [10]) | K (Calf thymus DNA [10]) [×10⁴ L/mol] | MIC (Cyberlindnera jadinii [11]) [µg/mL] | Activity (Calf thymus DNA [12]) | Ratio (Cyberlindnera jadinii [13]) | Ratio (Kregervanrija fluxuum [14])
Fc1ccc(C(Cn2cncn2)OCc2ccc(Cl)c(Cl)c2)c(F)c1 (stereo unspecified) | 64 | 4 (≈ 10.4 µM) | 10.7 | 1 (≈ 2.6 µM) | 0.5 (≈ 1.3 µM) | Dose-dependent effect | 8 (≈ 20.8 µM) | 32 | Active | 32 | Dose-dependent effect | 1.04 | 1 (≈ 2.6 µM) | – | – | –
Cc1cc(=O)oc2cc(OCCCCCCOC(Cn3cncn3)c3ccc(F)cc3F)ccc12 (stereo unspecified) | – | 1 (≈ 2.07 µM) | – | 2 (≈ 4.14 µM) | 16 (≈ 33.1 µM) | Dose-dependent effect | 16 (≈ 33.1 µM) | – | – | – | Dose-dependent effect | 5.06 | 16 (≈ 33.1 µM) | Active | – | –
CCCCOC(Cn1cncn1)c1ccc(F)cc1F (stereo unspecified) | – | 64 (≈ 228 µM) | – | 64 (≈ 228 µM) | 128 (≈ 455 µM) | – | 128 (≈ 455 µM) | – | – | – | – | – | 8 (≈ 28.4 µM) | – | 2 | –
Fc1ccc(C(Cn2cncn2)OCc2ccccc2F)c(F)c1 (stereo unspecified) | – | 2 (≈ 6 µM) | – | 0.5 (≈ 1.5 µM) | 16 (≈ 48 µM) | – | 32 (≈ 96 µM) | 8 | – | 8 | – | – | 4 (≈ 12 µM) | – | – | –
Fc1ccc(C(Cn2cncn2)OCc2ccc(Cl)cc2)c(F)c1 (stereo unspecified) | – | 16 (≈ 45.7 µM) | – | 8 (≈ 22.9 µM) | 16 (≈ 45.7 µM) | – | 8 (≈ 22.9 µM) | – | – | – | – | – | 4 (≈ 11.4 µM) | – | – | –
Fc1ccc(C(Cn2cncn2)OCCCCCCOC(Cn2cncn2)c2ccc(F)cc2F)c(F)c1 (stereo unspecified) | – | 256 (≈ 481 µM) | – | 256 (≈ 481 µM) | 128 (≈ 240 µM) | – | 256 (≈ 481 µM) | – | – | – | – | – | > 256 | – | – | –
O=[N+]([O-])c1ccc(COC(Cn2cncn2)c2ccc(F)cc2F)cc1 (stereo unspecified) | – | > 256 | – | > 256 | > 256 | – | > 256 | – | – | – | – | – | > 256 | – | – | –
Fc1ccc(C(Cn2cncn2)OCCOC(Cn2cncn2)c2ccc(F)cc2F)c(F)c1 (stereo unspecified) | – | 256 (≈ 537 µM) | – | 64 (≈ 134 µM) | 8 (≈ 16.8 µM) | – | 256 (≈ 537 µM) | – | – | – | – | – | 8 (≈ 16.8 µM) | – | – | –
Fc1ccc(COC(Cn2c[n+](Cc3ccc(F)cc3F)cn2)c2ccc(F)cc2F)c(F)c1.[Cl-] (stereo unspecified) | – | > 256 | – | > 256 | 128 | – | > 256 | – | – | – | – | – | > 256 | – | – | –
CCCCCCOC(Cn1cncn1)c1ccc(F)cc1F (stereo unspecified) | – | 32 (≈ 103 µM) | – | 64 (≈ 207 µM) | 32 (≈ 103 µM) | – | 32 (≈ 103 µM) | – | – | – | – | – | 16 (≈ 51.7 µM) | – | – | –
Fc1ccc(C(Cn2cncn2)OCc2ccccc2Cl)c(F)c1 (stereo unspecified) | – | 8 (≈ 22.9 µM) | – | 8 (≈ 22.9 µM) | 16 (≈ 45.7 µM) | – | 16 (≈ 45.7 µM) | – | – | – | – | – | 8 (≈ 22.9 µM) | – | – | –
O=[N+]([O-])c1ccc(COC(Cn2c[n+](Cc3ccc([N+](=O)[O-])cc3)cn2)c2ccc(F)cc2F)cc1.[Cl-] (stereo unspecified) | – | 16 | – | 8 | 64 | – | 16 | – | – | – | – | – | 32 | – | – | –
Fc1ccc(COC(Cn2cncn2)c2ccc(F)cc2F)c(F)c1 (stereo unspecified) | – | 8 (≈ 22.8 µM) | – | 4 (≈ 11.4 µM) | 4 (≈ 11.4 µM) | – | 16 (≈ 45.5 µM) | 16 | – | 16 | – | – | 4 (≈ 11.4 µM) | – | – | –
Fc1ccc(C(Cn2c[n+](Cc3ccccc3F)cn2)OCc2ccccc2F)c(F)c1.[Cl-] (stereo unspecified) | – | 8 | – | 32 | 32 | – | 64 | – | – | – | – | – | 32 | – | – | –
Cc1cc(=O)oc2cc(OCCCCOC(Cn3cncn3)c3ccc(F)cc3F)ccc12 (stereo unspecified) | – | 2 (≈ 4.39 µM) | – | 4 (≈ 8.78 µM) | 4 (≈ 8.78 µM) | – | 32 (≈ 70.3 µM) | – | – | – | – | – | 16 (≈ 35.1 µM) | – | – | –
CCCOC(Cn1cncn1)c1ccc(F)cc1F (stereo unspecified) | – | 1 (≈ 3.74 µM) | – | 4 (≈ 15 µM) | 64 (≈ 239 µM) | – | 128 (≈ 479 µM) | – | – | – | – | – | 32 (≈ 120 µM) | – | – | 8
Cc1cc(=O)oc2cc(OCCOC(Cn3cncn3)c3ccc(F)cc3F)ccc12 (stereo unspecified) | – | 256 (≈ 599 µM) | – | 128 (≈ 299 µM) | 128 (≈ 299 µM) | – | 256 (≈ 599 µM) | – | – | – | – | – | 256 (≈ 599 µM) | – | – | –
Fc1ccc(C(Cn2c[n+](Cc3ccc(Cl)cc3Cl)cn2)OCc2ccc(Cl)cc2Cl)c(F)c1.[Cl-] (stereo unspecified) | – | 32 | – | 16 | 64 | – | 32 | – | – | – | – | – | 8 | – | – | –
Fc1ccc(C(Cn2cncn2)OCc2cccc(Cl)c2)c(F)c1 (stereo unspecified) | – | 16 (≈ 45.7 µM) | – | 16 (≈ 45.7 µM) | 16 (≈ 45.7 µM) | – | 32 (≈ 91.5 µM) | – | – | – | – | – | 8 (≈ 22.9 µM) | – | – | –
OC(Cn1cncn1)c1ccc(F)cc1F (stereo unspecified) | – | 256 (≈ 1140 µM) | – | 128 (≈ 568 µM) | > 256 | – | > 256 | – | – | – | – | – | 256 (≈ 1140 µM) | – | – | –
CCCCCCCCOC(Cn1cncn1)c1ccc(F)cc1F (stereo unspecified) | – | 16 (≈ 47.4 µM) | – | 4 (≈ 11.9 µM) | 16 (≈ 47.4 µM) | – | 128 (≈ 379 µM) | – | – | – | – | – | 16 (≈ 47.4 µM) | – | – | –
Clc1ccc(COC(Cn2ccnc2)c2ccc(Cl)cc2Cl)c(Cl)c1 (stereo unspecified) [MICONAZOLE] | – | 8 (≈ 19.2 µM) | – | 4 (≈ 9.61 µM) | 32 (≈ 76.9 µM) | – | 256 (≈ 615 µM) | – | – | – | – | – | 16 (≈ 38.4 µM) | – | – | –
Fc1ccc(C(Cn2cncn2)OCc2ccc(Cl)cc2Cl)c(F)c1 (stereo unspecified) | – | 16 (≈ 41.6 µM) | – | 8 (≈ 20.8 µM) | 8 (≈ 20.8 µM) | – | 16 (≈ 41.6 µM) | 16 | – | 16 | – | – | 4 (≈ 10.4 µM) | – | – | –
CCCCCCCCCCCCOC(Cn1cncn1)c1ccc(F)cc1F (stereo unspecified) | 4 | > 256 | – | > 256 | 8 (≈ 20.3 µM) | – | 128 (≈ 325 µM) | – | – | – | – | – | > 256 | – | – | –
Fc1ccc(C(Cn2cncn2)OCCCCOC(Cn2cncn2)c2ccc(F)cc2F)c(F)c1 (stereo unspecified) | – | 128 (≈ 254 µM) | – | 128 (≈ 254 µM) | 64 (≈ 127 µM) | – | 64 (≈ 127 µM) | – | – | – | – | – | 128 (≈ 254 µM) | – | – | –
OC(Cn1cncn1)(Cn1cncn1)c1ccc(F)cc1F [FLUCONAZOLE] | – | 4 (≈ 13.1 µM) | – | 1 (≈ 3.27 µM) | 16 (≈ 52.2 µM) | – | 256 (≈ 836 µM) | – | – | – | – | – | 8 (≈ 26.1 µM) | – | – | –
Fc1ccc(C(Cn2c[n+](Cc3ccc(Cl)c(Cl)c3)cn2)OCc2ccc(Cl)c(Cl)c2)c(F)c1.[Cl-] (stereo unspecified) | – | 64 | – | 32 | 16 | – | 64 | – | – | – | – | – | 32 | – | – | –
